Measurements reported in ChEMBL document CHEMBL5252514, “Conopeptide-Derived κ-Opioid Agonists (Conorphins): Potent, Selective, and Metabolic Stable Dynorphin A Mimetics with Antinociceptive Properties” (J Med Chem, 2016).
Active and inactive are the calls of the source. No cut-off for these calls is given here.

Assays:
[1] = target: T1, Kappa-type opioid receptor (Homo sapiens, UniProt P41145); assay: Displacement of [3H]U69593 from human kappa opioid receptor expressed in CHO-K1 cells incubated for 1 hr by 1450 microbeta scintillation counter analysis; format: cell-based
Summary of the method: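 Membranes from transiently KOR-transfected CHO-K1 cells (~2 µg/well) used in SPA with 3H-U69,593 (1 nM). Competitor ranged 1 pM–10 µM in 50 mM Tris-HCl pH 7.4, 5 mM MgCl2, 0.1% BSA. Incubated 1 h at room temperature with shaking. Nonspecific binding defined with 10 µM dynorphin A. Sigmoidal dose-response fit; at least three independent experiments in triplicate.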

Homo sapiens [2] = species on record: Homo sapiens; assay: Selectivity ratio, ratio of Ki for human KOR to Ki for human NOP
Homo sapiens [3] = species on record: Homo sapiens; assay: Selectivity ratio, ratio of Ki for human KOR to Ki for human DOR
Homo sapiens [4] = species on record: Homo sapiens; assay: Selectivity ratio, ratio of Ki for human KOR to Ki for human MOR
[5] = target: T1, Kappa-type opioid receptor; assay: Agonist activity at human kappa opioid receptor expressed in CHO-K1 cells assessed as ERK phosphorylation incubated for 2 hrs by Alphascreen surefire method; format: cell-based
Summary of the method: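 CHO-K1 cells transiently transfected with KOR plasmid, harvested 24 h later, plated at 50,000 cells/well and settled 24 h, then serum-starved 12 h. Ligands in serum-free medium applied 10 min at room temperature. Lysates read by AlphaScreen SureFire phospho-ERK1/2 after 2 h at 37 °C. Curves fitted by sigmoidal dose-response.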

[6] = target: T1, Kappa-type opioid receptor; assay: Agonist activity at human kappa opioid receptor expressed in CHO-K1 cells assessed as inhibition of forskolin-stimulated cAMP production incubated for 30 mins by LANCE cAMP assay; format: cell-based
Summary of the method: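 Transiently KOR-transfected CHO-K1 cells taken 24 h post-transfection, 3,000 cells/well in HBSS stimulation buffer (0.1% BSA, 0.5 mM IBMX, 5 mM HEPES, pH 7.4). Forskolin (1 µM final) and ligand added, then 30 min at RT. LANCE Eu-cAMP tracer/anti-cAMP TR-FRET read after 1 h at RT. Sigmoidal dose-response fit.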

[7] = Metabolic stability in Wistar rat plasma assessed as half life by HPLC analysis; format: ADME, cell-free
Summary of the method: (§1)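 Peptide at 1 mg/mL in sterile PBS pH 7.4 was mixed 1:1 with thawed, centrifuged Wistar rat plasma supernatant and incubated at 37°C in triplicate. Samples at 0, 1, 2, 3, 4, 6 and 24 h were quenched with acetonitrile and then 2% TFA/water, and analysed by HPLC with inline electrospray MS.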

[8] = Metabolic stability in Wistar rat plasma assessed as URR formation by measuring relative abundance measuring after 60 mins by HPLC analysis relative to control; format: ADME, cell-free; conditions: 1 h; summary of the method: as §1
[9] = Metabolic stability in Wistar rat plasma assessed as Q[CHA]CC formation by measuring relative abundance measuring after 60 mins by HPLC analysis relative to control; format: ADME, cell-free; conditions: 1 h; summary of the method: as §1
[10] = Metabolic stability in Wistar rat plasma assessed as URRQ[CHA] formation by measuring relative abundance measuring after 60 mins by HPLC analysis relative to control; format: ADME, cell-free; conditions: 1 h; summary of the method: as §1
[11] = Metabolic stability in Wistar rat plasma assessed as BzPrrQ[CHA]CC formation by measuring relative abundance measuring after 360 mins by HPLC analysis relative to control; format: ADME, cell-free; conditions: 6 h; summary of the method: as §1
Mus musculus [12] = assay: Antinociceptive activity against C57BL/6 mouse model of TNBS induced chronic visceral hypersensitivity assessed as inhibition of colonic nociceptor mechanosensitivity at 1000 nM, administered topically on colon mucosal surface for 28 days; format: functional, organism-based; conditions: time 28.0 day
Summary of the method: (§2)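 Ex vivo single-unit extracellular recording of splanchnic colonic afferents from healthy C57BL/6 mice or CVH mice (28 days after TNBS, inflammation resolved). Baseline mechanosensitivity was measured with a 2 g von Frey probe applied 3 s to the receptive field, repeated 3–4 times 10 s apart. KOR agonist was applied to the mucosal surface for 5 min per concentration inside a small metal ring, then mechanosensitivity was re-tested.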

Mus musculus [13] = assay: Antinociceptive activity against C57BL/6 mouse model of TNBS induced chronic visceral hypersensitivity assessed as inhibition of colonic nociceptor mechanosensitivity at 1000 nM, administered topically on colon mucosal surface for 28 days in presence of norbinaltorphimine; format: functional, organism-based; conditions: time 28.0 day; summary of the method: as §2
Mus musculus [14] = assay: Antinociceptive activity against C57BL/6 mouse assessed as inhibition of colonic nociceptor mechanosensitivity at 1 to 1000 nM, administered topically on colon mucosal surface for 28 days; format: functional, organism-based; conditions: dose 1-1000 nM, time 28.0 day; summary of the method: as §2
[15] = Metabolic stability in Wistar rat plasma assessed as compound remaining measured after 24 hrs by HPLC analysis; format: ADME, cell-free; conditions: read-out: Stability; summary of the method: as §1
[16] = Metabolic stability in Wistar rat plasma assessed as BzPrrQ[CHA][PEN]C formation by measuring relative abundance measuring after 3600 mins by HPLC analysis relative to control; format: ADME, cell-free; conditions: 60 h
[17] = Metabolic stability in Wistar rat plasma assessed as UrrQ[CHA][PEN]C formation by measuring relative abundance measuring after 3600 mins by HPLC analysis relative to control; format: ADME, cell-free; conditions: 60 h
[18] = Metabolic stability in Wistar rat plasma assessed as UrrQ[CHA] formation by measuring relative abundance measuring after 120 mins by HPLC analysis relative to control; format: ADME, cell-free; conditions: 2 h; summary of the method: as §1
[19] = Metabolic stability in Wistar rat plasma assessed as UrrQ[CHA]CC formation by measuring relative abundance measuring after 120 mins by HPLC analysis relative to control; format: ADME, cell-free; conditions: 2 h; summary of the method: as §1

T1 sequence (P41145 whole entry): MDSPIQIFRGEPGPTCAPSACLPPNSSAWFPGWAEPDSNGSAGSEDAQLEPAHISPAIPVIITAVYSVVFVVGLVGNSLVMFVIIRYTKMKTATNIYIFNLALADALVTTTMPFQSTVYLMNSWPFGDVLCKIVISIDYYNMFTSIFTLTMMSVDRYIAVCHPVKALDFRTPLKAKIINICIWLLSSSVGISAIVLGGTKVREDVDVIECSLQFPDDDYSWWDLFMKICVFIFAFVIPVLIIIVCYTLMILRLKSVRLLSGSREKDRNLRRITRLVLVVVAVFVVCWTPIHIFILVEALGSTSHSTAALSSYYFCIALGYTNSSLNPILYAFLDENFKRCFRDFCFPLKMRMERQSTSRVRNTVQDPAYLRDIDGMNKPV

| Structure (SMILES) | Ki [1] [nM] | Ratio Ki (Homo sapiens [2]) | Ratio Ki (Homo sapiens [3]) | Ratio Ki (Homo sapiens [4]) | EC50 [5] [nM] | EC50 [6] [nM] | half-life [7] [min] | Activity [8] | Activity [9] | Activity [10] | Activity [11] | inhibition (Mus musculus [12]) | inhibition (Mus musculus [13]) | inhibition (Mus musculus [14]) | remaining at 24 h [15] [%] | Activity [16] | Activity [17] | Activity [18] | Activity [19] |
| --- | --- | --- | --- | --- | --- | --- | --- | --- | --- | --- | --- | --- | --- | --- | --- | --- | --- | --- | --- |
| N=C(N)NCCC[C@H](NC(=O)[C@@H]1CCC(=O)N1)C(=O)N[C@@H](CCCNC(=N)N)C(=O)N[C@@H](CCC(N)=O)C(=O)N[C@@H](CC1CCCCC1)C(=O)N[C@H]1CSSC[C@@H](C(N)=O)NC1=O | 6.7 | > 10000 | > 10000 | > 10000 | 1580 | 15.2 | 90 | 0.01 | 0.01 | 0.1 |  |  |  |  |  |  |  |  |  |
| N=C(N)NCCC[C@@H](NC(=O)[C@@H](CCCNC(=N)N)NC(=O)[C@@H]1CCCN1C(=O)c1ccccc1)C(=O)N[C@@H](CCC(N)=O)C(=O)N[C@@H](CC1CCCCC1)C(=O)N[C@H]1CSSC[C@@H](C(N)=O)NC1=O | 0.25 | > 45000 | > 250000 | > 250000 | 0.36 | 0.41 | 240 |  |  |  | 1 | Dose-Dependent Effect | inactive | inactive |  |  |  |  |  |
| CC1(C)SSC[C@@H](C(N)=O)NC(=O)[C@H]1NC(=O)[C@H](CC1CCCCC1)NC(=O)[C@H](CCC(N)=O)NC(=O)[C@@H](CCCNC(=N)N)NC(=O)[C@@H](CCCNC(=N)N)NC(=O)[C@@H]1CCCN1C(=O)c1ccccc1 | 1140 |  |  |  |  |  |  |  |  |  |  |  |  |  | 95 | 1 |  |  |  |
| CC1(C)SSC[C@@H](C(N)=O)NC(=O)[C@H]1NC(=O)[C@H](CC1CCCCC1)NC(=O)[C@H](CCC(N)=O)NC(=O)[C@@H](CCCNC(=N)N)NC(=O)[C@@H](CCCNC(=N)N)NC(=O)[C@@H]1CCC(=O)N1 | 1.3 | > 25000 | > 1200 | > 39000 | 450 | 10.5 |  |  |  |  |  |  |  |  | 100 |  | 1 |  |  |
| N=C(N)NCCC[C@@H](NC(=O)[C@@H]1CCC(=O)N1)C(=O)N[C@H](CCCNC(=N)N)C(=O)N[C@@H](CCC(N)=O)C(=O)N[C@@H](CC1CCCCC1)C(=O)N[C@H]1CSSC[C@@H](C(N)=O)NC1=O | 3.9 | > 10000 | > 10000 | > 10000 | 1100 | 12.6 | 360 |  |  |  |  |  |  |  |  |  |  | 0.1 | 1 |
